Entries after “also recorded” stand apart in the source; their conditions may differ. Like-named read-outs stand apart in the source and are kept apart here. Where no end group is shown, it is not given here. The star is where a group is joined. MTSL = methane thiosulphonate spin label, CC1(C)C=C(CS*)C(C)(C)N1[O]
How the values were obtained:
[1] = test system: Pyk2-FAT; experiment: Isothermal titration calorimetry; assay type: binding, human
Method in brief: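 Human Pyk2 FAT domain (residues 871–1005) with an N-terminal His6 tag, expressed in E. coli BL21(DE3) and purified by Ni-affinity then gel filtration. The cell held 10 μM protein in 20 mM MES, pH 6.2. The syringe held chicken paxillin LD-motif peptides (100 μM) or the His-tagged paxillin 133–290 fragment (50 μM). Solutions degassed; 2 μl injections, 120 s apart, at 25°C. Ligand-into-buffer heats subtracted. Fits used one-site or two-site sequential models. Run in duplicate.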

[2] = test system: Pyk2-FAT; experiment: Sedimentation equilibrium AUC; assay type: binding, human; settings: AUC-SE; for Kd: two site hetero-association model (A+B+B↔ABB), 1:2 Pyk2-FAT to peptide, 20 mM MES, pH 6.2, 4 °C, Monte Carlo error, 500 iterations, confidence level 0.68
Method in brief: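 Sedimentation equilibrium at 4 °C in 20 mM MES, 50 mM NaCl, pH 6.2. Rotor speeds 18.4, 26.9 and 46k rpm, equilibrium reached at 30, 26 and 18 h. Loading 35–96 μM. Absorbance read at 280 and 230 nm, 0.001 cm radial steps, 20 replicates per point. Global least-squares fit across speeds to the A+B+B↔ABB model.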

[3] = test system: Pyk2-FAT; experiment: NMR titration / chemical shift perturbation of 15N-labeled Pyk2-FAT; assay type: binding, human; settings: 15N-HSQC/TROSY titration, Pyk2-FAT:ligand 1:0.2 to 1:2, 20 mM MES, pH 6.2, 305K
Method in brief: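 15N-labeled Pyk2-FAT (400–500 μM in 20 mM MES, pH 6.2) titrated at 305 K with chicken LD peptides at protein:peptide ratios of 1:0.2 to 1:2. Peptide stocks were in dialysis buffer, pH readjusted to 6.2. 15N-HSQC spectra recorded at 600/800 MHz. Weighted shift Δav = [(ΔH² + (ΔN/5)²)/2]^1/2. For PRE, MTSL-labeled peptides were added at 1:0.2 and Iox/Ired taken after ascorbate reduction.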

[4] = test system: Pyk2-FAT; experiment: H/D exchange NMR of Pyk2-FAT complexes; parameters: species or system human; settings: H/D exchange in D2O, fast 15N-HSQC, up to 10 h
Method in brief: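 15N-labelled Pyk2-FAT complexes (400–500 μM, 20 mM MES pH 6.2) were lyophilized and rehydrated in D2O. FAST 1H-15N HSQC spectra were recorded at intervals up to 10 h at 305 K. HSQC spectra in H2O before and after exchange checked structural integrity.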

[5] = test system: Pyk2-FAT; experiment: Steady-state 1H-15N heteronuclear NOE; parameters: species or system human; settings: 600 MHz, 305 K; relative to free Pyk2-FAT, loop regions
Method in brief: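 Steady-state 1H-15N heteronuclear NOE was measured at 600 MHz, 305 K on 15N-labelled Pyk2-FAT, free and bound to LD-motif peptide. Protein was at 400–500 μM in 20 mM MES pH 6.2. NOE values were taken as peak-intensity ratios of 1H-saturated to unsaturated spectra.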

[6] = test system: Pyk2-FAT; experiment: Reverse NMR titration: unlabeled Pyk2-FAT added to 15N-labeled paxillin ligand; assay type: binding, human; settings: 1H-15N HSQC/TROSY, ratios up to 1:2, 20 mM MES, pH 6.2
Method in brief: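 Unlabelled Pyk2-FAT was titrated into a 15N-labelled ligand in 20 mM MES pH 6.2, with 15N-1H HSQC spectra at 600/800 MHz and 305 K. Ligands were an expressed chicken paxillin 139–163 peptide or His-tagged chicken paxillin 133–290. […] Ratios were 1:0.2–1:2.0.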

[7] = test system: Pyk2-FAT; experiment: Co-crystal structure with Pyk2-FAT; assay type: binding, human; settings: PDB 4R32, 3.5 Å, one at H1/H4, one at H2/H3
[8] = test system: FAK-FAT; settings: ref [39] (b5), [39], [40]; cited from earlier work
[9] = test system: FAT-like domain from G-protein-coupled receptor kinase-interacting protein 1 (GIT1); settings: ref [41]; cited from earlier work
[10] = test system: Pyk2-FAT; experiment: Paramagnetic relaxation enhancement; assay type: binding, human; settings: PRE, MTSL-labeled peptide, Pyk2-FAT:peptide 1:0.2, 20 mM MES, pH 6.2
Method in brief: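 Single-cysteine peptide variants in 20 mM phosphate pH 7.2 were reacted with fivefold molar excess MTSL for 8 h at room temperature. They were HPLC-repurified, lyophilized and redissolved in 20 mM MES pH 6.2, then added to uniformly 15N-labelled Pyk2-FAT. The reduced reference used fivefold molar excess ascorbic acid for 1 h. Per-residue Iox/Ired peak-intensity ratios were computed, excluding prolines and overlapped peaks.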

Row | Substance | relative binding at H1/H4 and H2/H3 sites of Pyk2-FAT ([1]; discussion statement, H1/H4 versus H2/H3) | affinity preference for H2/H3 site over H1/H4 site of Pyk2-FAT ([1]; from ITC and AUC studies) | global free energy difference between first and second sites (ΔGAB and ΔGABB) ([2]; 1:2 stoichiometry, two-site hetero-association model) | Delta G, single site (1:1) ([2]; single site hetero-association model, T = 277.149994K, RT = 0.551kcal/mol) | Delta G, first binding site (1:2) ([2]; two site hetero-association model, first site, T = 277.149994K, RT = 0.551kcal/mol) | Delta G, second binding site (both occupied) ([2]; two site hetero-association model, second site, T = 277.149994K, RT = 0.551kcal/mol) | Kd ([2]; read-out: KAB (first site), 1:2 stoichiometry) | Kd ([2]; read-out: KABB (second site), 1:2 stoichiometry) | binding sites / site preference on Pyk2-FAT by NMR [3] | amide H/D exchange protection of Pyk2-FAT in complex [4] | steady-state 1H-15N NOE of Pyk2-FAT amides upon ligand binding [5] | effect of unlabeled Pyk2-FAT on resonances of 15N-labeled ligand [6] | peptide molecules bound per Pyk2-FAT in crystal [7] | preferred binding site on FAK-FAT [8] | binding site on GIT1 FAT-like domain [9] | H2/H3 residues of Pyk2-FAT affected by spin-labeled peptide [10]
1 | LD2: paxillin derived peptide LD2 (chicken paxillin; residues 139–163), chemically synthesized (GSNLSELDRLLLELNAVQHNPPSGF) | binds to both H1/H4 and H2/H3 sites of Pyk2-FAT equally well | 5 fold | -0.76 kcal/mol | -7.61 kcal/mol | -7.45 kcal/mol | -6.69 kcal/mol | 1.32 ± 0.02 µM | 5.3 ± 0.12 µM | H2/H3 is the stronger binding site | residues from H2/H3 and H1/H4 were protected even after 10 hrs | significantly increased relative to free Pyk2-FAT | most of the LD2 resonances were broadened beyond detection | two LD2 peptides bind to one molecule of Pyk2-FAT | specifically recognizes the H1/H4 site of FAK-FAT; also recorded: preferentially binds to the helices H1 and H4 interface (H1/H4) site | located exclusively at the H1/H4 surface | –
2 | LD2MTSL: methane thiosulphonate (MTSL)-derivatized LD2 peptide (GSNLSELDRLLLELNAVC(MTSL)HNPPSGF) | – | – | – | – | – | – | – | – | – | – | – | – | – | – | – | residues from H2/H3 disappeared or showed reduced intensity
